Where “and” joins values, the source holds several entries; their conditions need not be identical. Equal entries are not always repeated.
Tests used:
[1] = tested on: Fibroblast; assay: Multiplex assay against human fibroblast; format: toxicity, cell-based; settings: number of replicates 2
Method in brief: (§1)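 Four dyes were applied at seeding to live cells: Hoechst33342, BioTracker Green Microtubule Cytoskeleton Dye, MitoTracker Red and Annexin V Alexa Fluor 680. Imaging after compound addition used a CQ1 microscope at 37°C and 5% CO2. CellPathfinder machine-learning gating then sorted cells into Hoechst high-intensity objects or normal cells, normal cells into healthy, pyknosed or fragmented nuclei, and pyknosed cells into mitotic or apoptotic, with tubulin, mitochondrial-mass and membrane-permeability phenotypes given as per cents of healthy-nucleus cells.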

[2] = tested on: HEK-293T; assay: Multiplex assay against HEK293T; format: toxicity, cell-based; settings: human, number of replicates 2; method in brief: as §1
[3] = 24 h, 10 µM, compound concentration 10 uM
[4] = 48 h, 1 µM, compound concentration 1 uM
[5] = 48 h, 10 µM, compound concentration 10 uM
[6] = 12 h, 1 µM, compound concentration 1 uM
[7] = 12 h, 10 µM, compound concentration 10 uM
[8] = 24 h, 1 µM, compound concentration 1 uM

CN1CCCN(C(=O)c2cccc(-c3ccc(/C=C4/C(=O)Nc5ccc(Cl)cc54)o3)c2)CC1
Population Pyknosed Nuclei (%) [1, 3]: 78% | Population Tubulin-Different-Phenotype (%) [1, 3]: 34% and 30% | Total Cell Count [1, 3]: 135 and 165 | Population Apoptotic (%) [1, 4]: 62% and 80% | Population Fragmented Nuclei (%) [1, 4]: 8% and 7% | Population Healthy Nuclei (%) [1, 4]: 81% and 78% | Population Hoechst High Intensity Objects (%) [1, 4]: 0% | Population Membrane Permeable-Phenotype (%) [1, 4]: 4% and 8% | Population Mitochondria Different-Phenotype (%) [1, 4]: 1% | Population Mitotic Cells (%) [1, 4]: 37% and 19% | Population Normal (%) [1, 4]: 100% and 99% | Population Pyknosed Nuclei (%) [1, 4]: 10% and 13% | Population Tubulin-Different-Phenotype (%) [1, 4]: 20% and 17% | Total Cell Count [1, 4]: 269 and 155 | Population Apoptotic (%) [1, 5]: 88% and 71% | Population Fragmented Nuclei (%) [1, 5]: 20% and 37% | Population Healthy Nuclei (%) [1, 5]: 26% and 18% | Population Hoechst High Intensity Objects (%) [1, 5]: 0% | Population Membrane Permeable-Phenotype (%) [1, 5]: 50% and 30% | Population Mitochondria Different-Phenotype (%) [1, 5]: 0% | Population Mitotic Cells (%) [1, 5]: 11% and 28% | Population Normal (%) [1, 5]: 100% | Population Pyknosed Nuclei (%) [1, 5]: 52% and 43% | Population Tubulin-Different-Phenotype (%) [1, 5]: 46% and 27% | Total Cell Count [1, 5]: 120 and 174 | Population Apoptotic (%) [2, 6]: 58% and 72% | Population Fragmented Nuclei (%) [2, 6]: 4% | Population Healthy Nuclei (%) [2, 6]: 88% and 86% | Population Hoechst High Intensity Objects (%) [2, 6]: 6% | Population Membrane Permeable-Phenotype (%) [2, 6]: 3% and 2% | Population Mitochondria Different-Phenotype (%) [2, 6]: 8% and 12% | Population Mitotic Cells (%) [2, 6]: 41% and 27% | Population Normal (%) [2, 6]: 93% | Population Pyknosed Nuclei (%) [2, 6]: 6% and 9% | Population Tubulin-Different-Phenotype (%) [2, 6]: 60% and 45% | Total Cell Count [2, 6]: 923 and 535 | Population Apoptotic (%) [2, 7]: 67% and 62% | Population Fragmented Nuclei (%) [2, 7]: 2% and 1% | Population Healthy Nuclei (%) [2, 7]: 86% and 92% | Population Hoechst High Intensity Objects (%) [2, 7]: 5% and 6% | Population Membrane Permeable-Phenotype (%) [2, 7]: 7% and 4% | Population Mitochondria Different-Phenotype (%) [2, 7]: 38% and 32% | Population Mitotic Cells (%) [2, 7]: 32% and 37% | Population Normal (%) [2, 7]: 94% and 93% | Population Pyknosed Nuclei (%) [2, 7]: 11% and 6% | Population Tubulin-Different-Phenotype (%) [2, 7]: 94% and 96% | Total Cell Count [2, 7]: 365 and 416 | Population Apoptotic (%) [2, 8]: 57% and 72% | Population Fragmented Nuclei (%) [2, 8]: 7% and 6% | Population Healthy Nuclei (%) [2, 8]: 86% and 85% | Population Hoechst High Intensity Objects (%) [2, 8]: 9% | Population Membrane Permeable-Phenotype (%) [2, 8]: 2% and 1% | Population Mitochondria Different-Phenotype (%) [2, 8]: 1% and 3% | Population Mitotic Cells (%) [2, 8]: 42% and 27% | Population Normal (%) [2, 8]: 90% | Population Pyknosed Nuclei (%) [2, 8]: 6% and 8% | Population Tubulin-Different-Phenotype (%) [2, 8]: 18% and 20% | Total Cell Count [2, 8]: 1009 and 610 | Population Apoptotic (%) [2, 3]: 64% and 56% | Population Fragmented Nuclei (%) [2, 3]: 4% and 2% | Population Healthy Nuclei (%) [2, 3]: 79% and 90% | Population Hoechst High Intensity Objects (%) [2, 3]: 2% and 4% | Population Membrane Permeable-Phenotype (%) [2, 3]: 7% and 8% | Population Mitochondria Different-Phenotype (%) [2, 3]: 34% and 29% | Population Mitotic Cells (%) [2, 3]: 35% and 43% | Population Normal (%) [2, 3]: 97% and 95% | Population Pyknosed Nuclei (%) [2, 3]: 16% and 7% | Population Tubulin-Different-Phenotype (%) [2, 3]: 84% and 87% | Total Cell Count [2, 3]: 402 and 421 | Population Apoptotic (%) [2, 4]: 43% and 64% | Population Fragmented Nuclei (%) [2, 4]: 16% and 12% | Population Healthy Nuclei (%) [2, 4]: 81% and 84% | Population Hoechst High Intensity Objects (%) [2, 4]: 6% and 5% | Population Membrane Permeable-Phenotype (%) [2, 4]: 0% | Population Mitochondria Different-Phenotype (%) [2, 4]: 1% and 4% | Population Mitotic Cells (%) [2, 4]: 56% and 35% | Population Normal (%) [2, 4]: 93% and 94% | Population Pyknosed Nuclei (%) [2, 4]: 2% | Population Tubulin-Different-Phenotype (%) [2, 4]: 14% and 15% | Total Cell Count [2, 4]: 1019 and 606 | Population Apoptotic (%) [2, 5]: 60% and 55% | Population Fragmented Nuclei (%) [2, 5]: 6% | Population Healthy Nuclei (%) [2, 5]: 46% and 55% | Population Hoechst High Intensity Objects (%) [2, 5]: 7% and 3% | Population Membrane Permeable-Phenotype (%) [2, 5]: 3% and 2% | Population Mitochondria Different-Phenotype (%) [2, 5]: 50% and 38% | Population Mitotic Cells (%) [2, 5]: 39% and 44% | Population Normal (%) [2, 5]: 92% and 96% | Population Pyknosed Nuclei (%) [2, 5]: 47% and 38% | Population Tubulin-Different-Phenotype (%) [2, 5]: 77% and 76% | Total Cell Count [2, 5]: 403 and 446

— ChEMBL document CHEMBL5303300, “EUbOPEN Chemogenomics Library - Multiplex” (2023)
